This note sets out measurements from ChEMBL document CHEMBL3102822, “Synthesis, biological evaluation and molecular docking studies of benzyloxyacetohydroxamic acids as LpxC inhibitors” (Bioorg Med Chem, 2014).

Experiment [1] addresses T1, UDP-3-O-acyl-N-acetylglucosamine deacetylase (Escherichia coli K-12) (UniProt P0A725).
T1 sequence (whole entry): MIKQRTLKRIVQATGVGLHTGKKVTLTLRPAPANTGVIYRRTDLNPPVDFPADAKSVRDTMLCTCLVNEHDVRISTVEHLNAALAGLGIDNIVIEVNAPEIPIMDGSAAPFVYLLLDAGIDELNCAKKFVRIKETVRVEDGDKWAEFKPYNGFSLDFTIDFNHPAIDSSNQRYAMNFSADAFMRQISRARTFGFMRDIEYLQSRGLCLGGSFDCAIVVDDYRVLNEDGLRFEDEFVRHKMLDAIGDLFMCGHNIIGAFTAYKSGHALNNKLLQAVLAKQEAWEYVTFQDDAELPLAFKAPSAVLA
The experiment is described as follows: Inhibition of Escherichia coli LpxC using UDP-3-O-[(R)-3-hydroxymyristoyl]-N-acetylglucosamine as substrate up to 200 uM incubated for 30 mins prior to enzyme addition by fluorescence assay. The procedure, abridged: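 Purified E. coli LpxC (stored in 50 mM Bis/Tris pH 6.0, 150 mM NaCl). 40 mM MES pH 6.0 with 25 µM substrate, 80 µM DTT, 0.02% Brij 35; inhibitors in DMSO, 0.2 nM–200 µM, 30 min at 37 °C shaking before adding 500 ng enzyme. Stopped with NaOH, neutralized with acetic acid; product derivatized with o-phthaldialdehyde-2-mercaptoethanol in borax, fluorescence ex 340/em 460 nm. IC50 converted to Ki by Cheng-Prusoff (KM 4 µM); mean ± SD, n=3.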

The target in experiment [2] is T2, UDP-3-O-acyl-N-acetylglucosamine deacetylase (Escherichia coli K-12, UniProt P0A725).
T2 sequence (P0A725 whole entry): T1 sequence (whole entry)
Description: Inhibition of Escherichia coli LpxC using UDP-3-O-[(R)-3-hydroxymyristoyl]-N-acetylglucosamine as substrate incubated for 30 mins prior to enzyme addition by fluorescence assay.

Experiment [3] has as its system Escherichia coli. Description: Antimicrobial activity against Escherichia coli D22 at 10 mM after overnight incubation by agar disc diffusion method. Format: functional. The conditions noted are these: read-out: DIZ. The procedure, abridged:
(§1)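 Strains grown overnight in LB broth at 37 °C, 200 rpm; 150 µL overnight suspension spread on LB agar. 15 µL of compound (10 mM stock in DMSO) applied to 6 mm filter paper discs; DMSO negative and CHIR-090 positive controls. Plates incubated overnight at 37 °C; zone of inhibition diameter measured, mean ± SD of three independent experiments.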
Background: Agar diffusion results depend on both activity and mobility in agar.

The test system of experiment [4] is Escherichia coli. The experiment is described as follows: Antimicrobial activity against Escherichia coli BL21(DE3) at 10 mM after overnight incubation by agar disc diffusion method. The format is functional. The conditions noted are these: read-out: DIZ. The procedure, abridged:
as §1

Calls of active or inactive are those of the source. No cut-off for these calls is given here. A value given as a limit tells only on which side of the number the result lay.

On to `C[Si](C)(C)C#Cc1ccc([C@@H](CO)OCC(=O)NO)cc1`, for which the inhibition entry in experiment [1] is “inactive”. The IC50 in experiment [2] is more than 200 µM. Further, the zone of inhibition at 10000 µM was 7.5 mm in experiment [3] and less than 6 mm in experiment [4].

In experiment [2], `O=C(COCc1ccc(C#Cc2ccccc2)cc1)NO` showed an IC50 of more than 200 µM. For the same compound, the values for the zone of inhibition at 10000 µM in experiment [3] and in experiment [4] were 13.2 mm and 10.6 mm, respectively.

As for `C#Cc1ccc([C@@H](CO)OCC(=O)NO)cc1`, in experiment [1], the inhibition entry is “inactive”. Besides, in experiment [2], the half-inhibitory concentration (IC50) is more than 200 µM. The zone of inhibition at 10000 µM in experiment [3] and in experiment [4] was less than 6 mm throughout.

In experiment [2], `O=C(COCc1ccc(C#Cc2ccc(CN3CCOCC3)cc2)cc1)NO` displayed a half-maximal inhibitory concentration (IC50) of 10.5 µM and an inhibitory constant (Ki) of 1.45 µM. In addition, in experiment [3], the zone of inhibition at 10000 µM was 20.3 mm. In addition, the zone of inhibition at 10000 µM in experiment [4] amounted to 16.5 mm.

Consider `C#Cc1ccc([C@H](CO)OCC(=O)NO)cc1`, for which, in experiment [2], the IC50 was more than 200 µM. Besides, the zone of inhibition at 10000 µM in experiment [3] and in experiment [4] was less than 6 mm in each case.

Consider `O=C(CO[C@H](CO)c1ccc(Br)cc1)NO`, for which, in experiment [1], the inhibition entry is “inactive”. In addition, in experiment [2], the IC50 was more than 200 µM. Besides, the zone of inhibition at 10000 µM in experiment [3] and in experiment [4] was less than 6 mm in each case.

In turn, `O=C(CO[C@@H](CO)c1ccc(Br)cc1)NO` came in with an IC50 in experiment [2] of more than 200 µM. Besides, the zone of inhibition at 10000 µM in experiment [3] and in experiment [4] was less than 6 mm throughout.

`O=C(CO[C@@H](CO)c1ccc(C#Cc2ccccc2)cc1)NO`: in experiment [2], it took 31.6 µM to reach half-maximal inhibition (IC50) and affinity was put at a Ki of 4.4 µM. For the same compound, the zone of inhibition at 10000 µM in experiment [3] was determined as 13 mm. Further, in experiment [4], the zone of inhibition at 10000 µM was found to be 9.1 mm.

The compound `O=C(CO[C@H](CO)c1ccccc1)NO` registered an IC50 in experiment [2] of more than 200 µM. Further, the zone of inhibition at 10000 µM in experiment [3] and in experiment [4] was less than 6 mm each time.

`O=C(CO[C@@H](CO)c1ccccc1)NO` had an IC50 in experiment [2] of more than 200 µM. Moreover, the zone of inhibition at 10000 µM in experiment [3] and in experiment [4] was less than 6 mm in each case.

Consider `O=C(CO[C@@H](CO)c1ccc(C#Cc2ccc(CN3CCOCC3)cc2)cc1)NO`, for which, in experiment [2], half-maximal inhibition (IC50) was put at 198 µM and affinity was put at a Ki of 27.3 µM. Besides, the zone of inhibition at 10000 µM in experiment [3] came to 12.3 mm. Moreover, the zone of inhibition at 10000 µM in experiment [4] was 8.7 mm.

In the case of `O=C(CO[C@H](CO)c1ccc(C#Cc2ccccc2)cc1)NO`, in experiment [2], the IC50 was found to be 0.48 µM and the Ki turned out to be 0.066 µM. The zone of inhibition at 10000 µM in experiment [3] came to 20.5 mm. Moreover, the zone of inhibition at 10000 µM in experiment [4] was found to be 9.5 mm.

In experiment [2], `C[Si](C)(C)C#Cc1ccc([C@H](CO)OCC(=O)NO)cc1` had a half-inhibitory concentration (IC50) of more than 200 µM. Further, the zone of inhibition at 10000 µM in experiment [3] stood at 7.2 mm; in experiment [4], 7.1 mm.

As to `O=C(CO[C@H](CO)c1ccc(C#Cc2ccc(CN3CCOCC3)cc2)cc1)NO`, in experiment [2], it took 0.69 µM to reach half-maximal inhibition (IC50). In experiment [2], this compound came in with a Ki of 0.095 µM. The values for the zone of inhibition at 10000 µM in experiment [3] and in experiment [4] were 21.2 mm and 13.4 mm, respectively.

In experiment [2], `O=C(NO)[C@H](CO)O[C@H](CO)c1ccc(C#Cc2ccc(CN3CCOCC3)cc2)cc1` had an IC50 of 2.6 µM and a Ki of 0.358 µM. For the same compound, in experiment [3], the zone of inhibition at 10000 µM was determined as 20.8 mm. Besides, the zone of inhibition at 10000 µM in experiment [4] was determined as 9 mm.

In the case of `C[C@@H](O)[C@H](NC(=O)c1ccc(C#Cc2ccc(CN3CCOCC3)cc2)cc1)C(=O)NO`, the values for the zone of inhibition at 10000 µM in experiment [3] and in experiment [4] were 30.3 mm and 24.6 mm, respectively.

As for `O=C(NO)[C@H]1O[C@@H](c2ccc(C#Cc3ccc(CN4CCOCC4)cc3)cc2)[C@@H](O)[C@H]1O`, the half-maximal inhibitory concentration (IC50) in experiment [2] was more than 200 µM. In addition, the zone of inhibition at 10000 µM in experiment [3] is 13.1 mm; in experiment [4], less than 6 mm.

Broadly, the IC50 is the concentration needed to halve the response being measured. Low values mean higher potency, high ones lower potency. As usually defined, the Ki is the equilibrium dissociation constant of an inhibitor or competing ligand from its target. A higher Ki goes with a looser hold on the target.
